Source: ChEMBL document CHEMBL4699596, “Therapeutic Targeting of MMP-12 for the Treatment of Chronic Obstructive Pulmonary Disease” (J Med Chem, 2020)
Active and inactive are the calls of the source. The calls are words filed in the database; no cut-off is given here. Non-standard residues stand in square brackets, D forms with d. Residues, ends and D or L forms follow the SMILES beside them. *: point of attachment. dPhe(4-CF3) = N[C@H](Cc1ccc(C(F)(F)F)cc1)C(=O)O; dBip = N[C@H](Cc1ccc(-c2ccccc2)cc1)C(=O)O; dPhe(3-Cl) = N[C@H](Cc1cccc(Cl)c1)C(=O)O; dPhe(3-Me) = Cc1cccc(C[C@@H](N)C(=O)O)c1; dPhe(4-Cl) = N[C@H](Cc1ccc(Cl)cc1)C(=O)O; dPhe(4-Me) = Cc1ccc(C[C@@H](N)C(=O)O)cc1; dPhe(2-Me) = Cc1ccccc1C[C@@H](N)C(=O)O; dPhe(3-F) = N[C@H](Cc1cccc(F)c1)C(=O)O; dPhe(4-F) = N[C@H](Cc1ccc(F)cc1)C(=O)O; 2Nal = N[C@@H](Cc1ccc2ccccc2c1)C(=O)O; dPhe(2-F) = N[C@H](Cc1ccccc1F)C(=O)O; dIgl = N[C@@H](C(=O)O)C1Cc2ccccc2C1; d(hPhe) = N[C@H](CCc1ccccc1)C(=O)O; Bn = c1ccc(C*)cc1; NHOH = ON*

What was measured:
[1] = biological target: T1, Interstitial collagenase (Homo sapiens) (UniProt P03956); assay: Inhibition of recombinant human 6His-tagged MMP1 catalytic domain (106 to 261 residues) expressed in Escherichia coli at 4 to 25 nM using 5-FAM/QXL520 FRET peptide as substrate preincubated for 15 mins followed by substrate addition and measured at 3 mins interval for 60 mins by fluorescence assay; conditions: dose nM 4-25, time 75.0 min
T1 sequence (whole entry): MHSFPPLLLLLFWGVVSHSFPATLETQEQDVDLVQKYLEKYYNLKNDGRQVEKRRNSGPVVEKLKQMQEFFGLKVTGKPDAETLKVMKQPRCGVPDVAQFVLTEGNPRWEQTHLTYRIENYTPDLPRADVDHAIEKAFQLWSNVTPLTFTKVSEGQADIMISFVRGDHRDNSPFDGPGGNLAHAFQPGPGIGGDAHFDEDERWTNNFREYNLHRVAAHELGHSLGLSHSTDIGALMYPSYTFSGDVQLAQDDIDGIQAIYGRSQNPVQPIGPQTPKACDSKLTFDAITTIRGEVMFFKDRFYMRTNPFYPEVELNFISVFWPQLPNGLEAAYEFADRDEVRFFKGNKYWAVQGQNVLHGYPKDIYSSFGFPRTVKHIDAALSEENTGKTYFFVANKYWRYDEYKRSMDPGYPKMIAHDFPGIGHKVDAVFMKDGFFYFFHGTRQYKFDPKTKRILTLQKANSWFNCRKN
Summary of the method: (§1)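 Catalytic domains, 10 ng enzyme, preincubated with inhibitor 15 min at RT. FRET substrate (SensoLyte 520 kit) then added, fluorescence read every 3 min for 60 min. Inhibitors at 25 nM or 4 nM; percent inhibition reported.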

[2] = biological target: T2, Macrophage metalloelastase (Homo sapiens, UniProt P39900); assay: Binding affinity to recombinant human 15N-labelled MMP12 catalytic domain (Gly106 to Gly263 residues) expressed in Escherichia coli BL21 Codon Plus cells assessed as ratio of peak intensities of L212 and I220 in bound versus the unbound form at 10 uM by 1D-1H NMR analysis
Target sequence in this assay (P39900 106-470 limits assumed): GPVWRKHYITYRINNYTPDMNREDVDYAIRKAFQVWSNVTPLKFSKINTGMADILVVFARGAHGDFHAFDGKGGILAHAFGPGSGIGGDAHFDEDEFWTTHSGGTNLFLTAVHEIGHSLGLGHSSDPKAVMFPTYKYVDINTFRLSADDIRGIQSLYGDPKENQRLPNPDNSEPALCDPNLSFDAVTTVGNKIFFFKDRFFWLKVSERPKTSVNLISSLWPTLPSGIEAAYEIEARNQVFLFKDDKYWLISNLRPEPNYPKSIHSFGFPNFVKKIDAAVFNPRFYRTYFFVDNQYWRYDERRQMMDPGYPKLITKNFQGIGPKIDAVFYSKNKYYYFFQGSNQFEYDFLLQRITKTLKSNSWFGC

[3] = biological target: Matrix metalloproteinase-9 (Homo sapiens) (UniProt P14780); assay: Inhibition of recombinant human 6His-tagged MMP9 catalytic domain (112 to 445 residues) expressed in Escherichia coli at 4 to 25 nM using 5-FAM/QXL520 FRET peptide as substrate preincubated for 15 mins followed by substrate addition and measured at 3 mins interval for 60 mins by fluorescence assay; conditions: dose nM 4-25, time 75.0 min; summary of the method: as §1
Sequence of Matrix metalloproteinase-9 (Homo sapiens) (P14780 whole entry, the tested form may be a part): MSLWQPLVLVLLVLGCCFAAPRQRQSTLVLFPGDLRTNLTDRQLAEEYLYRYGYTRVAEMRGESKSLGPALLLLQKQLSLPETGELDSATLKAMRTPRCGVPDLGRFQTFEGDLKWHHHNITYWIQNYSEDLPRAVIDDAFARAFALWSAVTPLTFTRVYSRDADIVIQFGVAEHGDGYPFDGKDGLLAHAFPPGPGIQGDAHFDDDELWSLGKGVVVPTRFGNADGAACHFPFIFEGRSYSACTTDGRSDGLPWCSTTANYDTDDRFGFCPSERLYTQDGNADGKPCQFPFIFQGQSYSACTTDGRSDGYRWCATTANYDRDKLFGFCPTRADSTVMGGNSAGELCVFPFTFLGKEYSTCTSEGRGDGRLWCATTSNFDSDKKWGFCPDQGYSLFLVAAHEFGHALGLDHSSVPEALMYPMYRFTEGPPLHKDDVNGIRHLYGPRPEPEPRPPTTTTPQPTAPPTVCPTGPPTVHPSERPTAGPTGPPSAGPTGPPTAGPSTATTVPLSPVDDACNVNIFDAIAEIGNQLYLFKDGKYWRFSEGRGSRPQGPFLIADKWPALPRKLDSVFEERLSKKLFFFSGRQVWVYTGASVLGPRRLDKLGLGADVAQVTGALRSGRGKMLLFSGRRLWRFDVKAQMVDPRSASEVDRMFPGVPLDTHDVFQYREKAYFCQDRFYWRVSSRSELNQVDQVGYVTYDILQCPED

[4] = biological target: Matrix metalloproteinase-14 (Homo sapiens) (UniProt P50281); assay: Inhibition of recombinant human His-tagged MMP14 expressed in Escherichia coli at 4 to 25 nM using 5-FAM/QXL520 FRET peptide as substrate preincubated for 15 mins followed by substrate addition and measured at 3 mins interval for 60 mins by fluorescence assay; conditions: dose nM 4-25, time 75.0 min; summary of the method: as §1
[5] = biological target: Collagenase 3 (Homo sapiens) (UniProt P45452); assay: Inhibition of recombinant human 6His-tagged MMP13 catalytic domain (104 to 274 residues) expressed in Escherichia coli at 4 to 25 nM using 5-FAM/QXL520 FRET peptide as substrate preincubated for 15 mins followed by substrate addition and measured at 3 mins interval for 60 mins by fluorescence assay; conditions: dose nM 4-25, time 75.0 min; summary of the method: as §1
[6] = biological target: T2, Macrophage metalloelastase; assay: Inhibition of recombinant human MMP12 catalytic domain (Gly106 to Gly263 residues) expressed in Escherichia coli BL21 Codon Plus cells using 5-FAM/QXL520 FRET peptide as substrate preincubated for 15 mins followed by substrate addition and measured at 3 mins interval for 60 mins by fluorescence assay
Target sequence in this assay (P39900 whole entry, the tested form may be a part): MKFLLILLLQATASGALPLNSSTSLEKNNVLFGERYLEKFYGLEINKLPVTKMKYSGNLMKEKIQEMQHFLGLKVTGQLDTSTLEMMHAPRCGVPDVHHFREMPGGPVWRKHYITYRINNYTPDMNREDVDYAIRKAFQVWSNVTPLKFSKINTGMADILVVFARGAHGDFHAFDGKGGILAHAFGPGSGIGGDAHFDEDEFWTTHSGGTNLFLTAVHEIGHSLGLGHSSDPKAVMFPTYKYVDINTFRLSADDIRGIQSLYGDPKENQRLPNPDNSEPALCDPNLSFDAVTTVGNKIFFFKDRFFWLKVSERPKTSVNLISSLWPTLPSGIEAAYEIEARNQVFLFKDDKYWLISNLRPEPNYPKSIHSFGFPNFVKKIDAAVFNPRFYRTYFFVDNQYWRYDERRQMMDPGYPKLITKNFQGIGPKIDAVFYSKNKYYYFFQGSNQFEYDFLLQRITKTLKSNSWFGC

[7] = biological target: Stromelysin-1 (Homo sapiens) (UniProt P08254); assay: Inhibition of recombinant human His-tagged MMP3 catalytic domain (Pro19 to Glu271 residues) expressed in Escherichia coli at 4 to 25 nM using 5-FAM/QXL520 FRET peptide as substrate preincubated for 15 mins followed by substrate addition and measured at 3 mins interval for 60 mins by fluorescence assay; conditions: dose nM 4-25, time 75.0 min; summary of the method: as §1
Sequence of Stromelysin-1 (Homo sapiens) (P08254 100-477 limits assumed): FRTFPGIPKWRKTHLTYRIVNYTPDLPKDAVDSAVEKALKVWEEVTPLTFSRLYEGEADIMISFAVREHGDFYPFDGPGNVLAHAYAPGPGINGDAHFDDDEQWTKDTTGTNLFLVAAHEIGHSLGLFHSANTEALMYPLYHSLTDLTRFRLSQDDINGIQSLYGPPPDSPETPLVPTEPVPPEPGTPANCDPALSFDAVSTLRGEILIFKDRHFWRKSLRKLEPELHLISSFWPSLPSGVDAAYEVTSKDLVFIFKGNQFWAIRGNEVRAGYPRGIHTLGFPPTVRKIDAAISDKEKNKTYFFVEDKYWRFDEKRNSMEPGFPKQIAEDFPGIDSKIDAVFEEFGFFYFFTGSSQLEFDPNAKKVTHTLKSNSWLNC

[8] = test system: Mus musculus; assay: Protection against porcine elastase-induced emphysema in ip dosed C57BL/6 mouse model assessed as effect on total BALF cellularity/influx administered once daily for 7 days measured 21 days post initial elastase instillation; type: functional, organism-based; conditions: time 19.0 day
Summary of the method: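 Same elastase and dosing scheme as line 10 (C57BL/6, intranasal 0.9 U PPE, daily i.p. for 7 days from day 2). At day 21 BAL cell pellet taken up in 200 μl PBS and counted on a hemocytometer. Cytospin differentials of 300 cells per slide. Two-way ANOVA with Tukey post-hoc.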

[9] = test system: Mus musculus; assay: Protection against porcine elastase-induced emphysema in ip dosed C57BL/6 mouse model assessed as decrease in emphysema-like pathology administered once daily for 7 days measured 21 days post initial elastase instillation by H and E staining based light microscopic analysis; type: functional, organism-based; conditions: time 19.0 day
Summary of the method: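 Male and female C57BL/6 mice, 6–8 weeks, given one intranasal dose of 0.9 U porcine pancreatic elastase in 50 μl PBS (saline controls). From day 2, daily i.p. vehicle or inhibitor for 7 days. At day 21 lungs formalin-inflated at 20 cm pressure, paraffin-embedded, H&E-stained and imaged at 10x. Mean linear intercept = line length/alveolar wall intersections. Two-way ANOVA with Tukey.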

[10] = biological target: T2, Macrophage metalloelastase; assay: Potency index, ratio of MMP408 IC50 to test compound IC50 for inhibition of recombinant human MMP12 catalytic domain (Gly106 to Gly263 residues) expressed in Escherichia coli BL21 Codon Plus cells
Target sequence in this assay (P39900 106-470 limits assumed): as the sequence (P39900 106-470 limits assumed) above

| SMILES | Ratio [2] | IC50 [6] [nM] | other results |
| --- | --- | --- | --- |
| CC(=O)N[C@@H](Cc1c[nH]c2ccccc12)C(=O)N[C@H](CCc1ccccc1)C(=O)N[C@H](Cc1ccccc1)C(=O)NO (HELM PEPTIDE1{[ac].W.[O=C([C@@H](CCc1ccccc1)N[*:1])[*:2]].[dF].[ON[*:1]]}$$$$V2.0) | 1 | 34.9 |  |
| CC(=O)N[C@@H](Cc1ccc2ccccc2c1)C(=O)N[C@H](CCc1ccccc1)C(=O)N[C@H](Cc1ccccc1)C(=O)NO (Ac-[2Nal]-[d(hPhe)]-[dF]-{NHOH}) | < 1 | 138 |  |
| CC(=O)N[C@@H](COCc1ccccc1)C(=O)N[C@H](CCc1ccccc1)C(=O)N[C@H](Cc1cccc(Cl)c1)C(=O)NO (Ac-Ser(Bn)-[d(hPhe)]-[dPhe(3-Cl)]-{NHOH}) | > 1 | 47.2 |  |
| CC(=O)N[C@@H](COCc1ccccc1)C(=O)N[C@H](CCc1ccccc1)C(=O)N[C@H](Cc1cccc(C)c1)C(=O)NO (Ac-Ser(Bn)-[d(hPhe)]-[dPhe(3-Me)]-{NHOH}) | > 1 | 35.5 |  |
| CC(=O)N[C@@H](CCCc1ccccc1)C(=O)N[C@H](CCc1ccccc1)C(=O)N[C@H](Cc1ccccc1)C(=O)NO | > 1 | 19.5 |  |
| COC(=O)Nc1ccc2oc3cc(S(=O)(=O)N[C@@H](C(=O)O)C(C)C)ccc3c2c1 |  |  | Activity [8]: inactive; Activity [9]: Active |
| CC(=O)N[C@@H](COCc1ccccc1)C(=O)N[C@@H](C(=O)N[C@H](Cc1ccccc1)C(=O)NO)C1Cc2ccccc2C1 (Ac-Ser(Bn)-[dIgl]-[dF]-{NHOH}) | inactive |  |  |
| CC(=O)N[C@@H](COCc1ccccc1)C(=O)N[C@H](CCc1ccccc1)C(=O)N[C@H](Cc1ccc(OS(=O)(=O)F)cc1)C(=O)NO | < 1 |  |  |
| COc1ccc(CC[C@@H](NC(=O)[C@H](COCc2ccccc2)NC(C)=O)C(=O)N[C@H](Cc2ccccc2)C(=O)NO)cc1 | > 1 | 16.3 |  |
| CC(=O)N[C@@H](COCc1ccccc1)C(=O)N[C@H](CCc1ccccc1)C(=O)N[C@H](Cc1ccccc1F)C(=O)NO (Ac-Ser(Bn)-[d(hPhe)]-[dPhe(2-F)]-{NHOH}) | > 1 | 27.8 |  |
| CC(=O)N[C@@H](COCc1ccccc1)C(=O)N[C@H](CCc1ccccc1)C(=O)N[C@H](Cc1ccc(F)c(F)c1F)C(=O)NO | 1 | 75.9 |  |
| CC(=O)N[C@@H](COCc1ccccc1)C(=O)N[C@H](CCc1ccccc1)C(=O)N[C@H](Cc1ccc(C(F)(F)F)cc1)C(=O)NO (Ac-Ser(Bn)-[d(hPhe)]-[dPhe(4-CF3)]-{NHOH}) | 1 | 57.1 |  |

Second part, led by results:

| Ratio [2] | IC50 [6] [nM] | SMILES | other results |
| --- | --- | --- | --- |
| > 1 | 26.5 | CC(=O)N[C@@H](COCc1ccccc1)C(=O)N[C@H](CCc1ccccc1)C(=O)N[C@H](Cc1ccccc1)C(=O)NO (Ac-Ser(Bn)-[d(hPhe)]-[dF]-{NHOH}) | inhibition [1]: inactive; inhibition [3]: inactive; inhibition [4]: inactive; inhibition [5]: inactive |
|  | 2.4 | CNC(=O)[C@H](Cc1c[nH]c2ccccc12)NC(=O)[C@@H](CC(=O)NO)CC(C)C [ILOMASTAT] | inhibition [7]: Active |
| 1 | 16.7 | CC(=O)N[C@@H](COCc1ccccc1)C(=O)N[C@H](CCc1ccc(C(F)(F)F)cc1)C(=O)N[C@H](Cc1ccccc1)C(=O)NO |  |
| > 1 | 42 | CC(=O)N[C@@H](COCc1ccccc1)C(=O)N[C@H](CCc1ccccc1)C(=O)N[C@H](Cc1ccc(F)cc1)C(=O)NO (Ac-Ser(Bn)-[d(hPhe)]-[dPhe(4-F)]-{NHOH}) |  |
| 1 | 36.1 | CC(=O)N[C@@H](COCc1ccccc1)C(=O)N[C@H](CCc1ccccc1)C(=O)N[C@H](Cc1ccc(OC(C)=O)cc1)C(=O)NO (Ac-Ser(Bn)-[d(hPhe)]-[dY](Ac)-{NHOH}) |  |
| inactive |  | CC(=O)N[C@@H](COCc1ccccc1)C(=O)N[C@H](Cc1ccc(-c2ccccc2)cc1)C(=O)N[C@H](Cc1ccccc1)C(=O)NO (Ac-Ser(Bn)-[dBip]-[dF]-{NHOH}) |  |
| > 1 | 30.2 | CC(=O)N[C@@H](COCc1ccccc1)C(=O)N[C@H](CCc1ccccc1)C(=O)N[C@H](Cc1cccc(F)c1)C(=O)NO (Ac-Ser(Bn)-[d(hPhe)]-[dPhe(3-F)]-{NHOH}) |  |
| < 1 |  | CC(=O)N[C@@H](COCc1ccccc1)C(=O)N[C@H](CCCc1ccccc1)C(=O)N[C@H](Cc1ccccc1)C(=O)NO |  |
| > 1 | 42.1 | CC(=O)N[C@@H](COCc1ccccc1)C(=O)N[C@H](CCc1ccccc1)C(=O)N[C@H](Cc1ccc(O)cc1)C(=O)NO (Ac-Ser(Bn)-[d(hPhe)]-[dY]-{NHOH}) |  |
| > 1 | 35.1 | CC(=O)N[C@@H](COCc1ccccc1)C(=O)N[C@H](CCc1ccccc1)C(=O)N[C@H](Cc1ccc(Cl)cc1)C(=O)NO (Ac-Ser(Bn)-[d(hPhe)]-[dPhe(4-Cl)]-{NHOH}) |  |
| < 1 |  | CC(=O)N[C@@H](COCc1ccccc1)C(=O)N[C@H](CCc1ccccc1)C(=O)N[C@H](Cc1ccccc1C)C(=O)NO (Ac-Ser(Bn)-[d(hPhe)]-[dPhe(2-Me)]-{NHOH}) |  |
|  | 4.4 | COc1ccc(CCC[C@H](NC(=O)CN2CCOCC2)C(=O)N[C@H](CCc2ccc(OC)cc2)C(=O)N[C@H](Cc2ccc(C)cc2)C(=O)NO)cc1 | Ratio IC50 [10]: > 5; inhibition [1]: inactive; Activity [8]: inactive; inhibition [3]: inactive; inhibition [4]: inactive; inhibition [5]: inactive; inhibition [7]: Active; Activity [9]: Active |
| > 1 | 20.9 | CC(=O)N[C@@H](COCc1ccccc1)C(=O)N[C@H](CCc1ccccc1)C(=O)N[C@H](Cc1ccc(C)cc1)C(=O)NO (Ac-Ser(Bn)-[d(hPhe)]-[dPhe(4-Me)]-{NHOH}) |  |
| > 1 | 20.5 | COc1ccc(CCC[C@H](NC(C)=O)C(=O)N[C@H](CCc2ccccc2)C(=O)N[C@H](Cc2ccccc2)C(=O)NO)cc1 |  |
